This note sets out measurements from ChEMBL document CHEMBL1765016, “Indolylarylsulfones as HIV-1 non-nucleoside reverse transcriptase inhibitors: new cyclic substituents at indole-2-carboxamide” (J Med Chem, 2011).

In data set [1] the test system is Human immunodeficiency virus 2. As to the kind of experiment: Antiviral activity against HIV2 isolate ROD infected in human CEM cells assessed as inhibition of virus-induced cytopathicity after 4 days by microscopic analysis. It counts as functional, organism-based. The following applies: Human immunodeficiency virus 2, ISOLATE ROD, CCRF-CEM, 96 h. The procedure, abridged:
(§1)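 CEM cells (~3 × 10⁵ cells/mL) infected with ~100 CCID₅₀ virus per mL, seeded into wells with compound dilutions. Syncytia (giant cell) formation scored microscopically after 4 days at 37 °C. EC₅₀ is the concentration protecting cells by 50%. Values are means of two experiments in triplicate.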
(Damage to the host cells serves as the signal in cytopathic effect assays.)

The subject of data set [2] is Human immunodeficiency virus 1. The experiment in a line: Antiviral activity against wild type HIV1 3B infected in human CEM cells assessed as inhibition of virus-induced cytopathicity after 4 days by microscopic analysis. It counts as functional, organism-based. The following applies: Human immunodeficiency virus 1, 3B, CCRF-CEM, 96 h. The procedure, abridged: as §1

Data set [3] concerns the target Human immunodeficiency virus type 1 reverse transcriptase (Human immunodeficiency virus 1, UniProt Q72547, Y181I). As to the kind of experiment: Inhibition of HIV1 reverse transcriptase Y181I mutant expressed in Escherichia coli assessed as incorporation of [3H]dTTP into poly(rA)/oligo(dT) by scintillation counting. The procedure, abridged:
(§2)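 The RT was recombinant p66(His)/p51 heterodimer, mutant form, expressed in E. coli. TCA-precipitable radioactivity on GF/C filters was read by scintillation. IC50 is the concentration giving 50% inhibition.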

Data set [4] addresses Human immunodeficiency virus type 1 reverse transcriptase (Human immunodeficiency virus 1, UniProt Q72547, K103N). The experiment in a line: Inhibition of HIV1 reverse transcriptase K103N mutant expressed in Escherichia coli assessed as incorporation of [3H]dTTP into poly(rA)/oligo(dT) by scintillation counting. The procedure, abridged: as §2
Data set [5] has as its target Human immunodeficiency virus type 1 reverse transcriptase (Human immunodeficiency virus 1, UniProt Q72547, L100I). The experiment in a line: Inhibition of HIV1 reverse transcriptase L100I mutant expressed in Escherichia coli assessed as incorporation of [3H]dTTP into poly(rA)/oligo(dT) by scintillation counting. The procedure, abridged:
as §2

Data set [6] deals with Human immunodeficiency virus type 1 reverse transcriptase (Human immunodeficiency virus 1, UniProt Q72547). As to the kind of experiment: Inhibition of HIV1 wild type reverse transcriptase expressed in Escherichia coli assessed as incorporation of [3H]dTTP into poly(rA)/oligo(dT) by scintillation counting. The procedure, abridged:
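Template was poly(rA)/oligo(dT) 10:1 (0.3 μM 3′-OH ends) with 10 μM [³H]dTTP, at 37 °C. TCA-precipitable counts were taken on GF/C filters. IC₅₀ is 50% inhibition of RT activity.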

Data set [7] is described as follows: Selectivity index, CC50 for human CEM cells to IC50 for HIV1 3B. It counts as functional, CCRF-CEM. In short, it runs like this:
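Ratio of CC₅₀ (Coulter count, mock-infected CEM) to EC₅₀ (CEM, HIV-1 IIIB, microscopic syncytia scoring at day 4).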

The nature of data set [8]: Cytotoxicity against human CEM cells by coulter counter analysis. It is filed as cell-based. The following applies: CEM (CCRF-CEM) cells. In short, it runs like this: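 Mock-infected CEM cultures with compound, cell number counted by Coulter counter as percent of untreated control. CC₅₀ (50% reduction in proliferation) was read from plots against concentration. Values are means of two experiments in triplicate.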

A value given as a limit tells only on which side of the number the result lay.

In general, EC50 refers to the concentration needed to bring the measured effect to its halfway point. A word on the IC50: it is the concentration at which inhibition is half-maximal. As a reminder, the CC50 is the concentration giving 50% cytotoxicity. Lower therefore signals harm at low concentration. For the compound `Cc1cc(C)cc(S(=O)(=O)c2c(C(=O)NCCN3CCCC3)[nH]c3ccc(Cl)c(F)c23)c1`, the figures for the EC50 in data set [1] and in data set [2] were above 2 µM and 0.028 µM, respectively. In addition, the IC50 was above 40 µM in data set [3], 2.41 µM in data set [4], 1.55 µM in data set [5] and 0.158 µM in data set [6]. In data set [7], the “Selectivity Index” value stood at 229. Besides, it took 6.4 µM to reach half-maximal cytotoxicity in data set [8] (CC50).

As for `Cc1cc(C)cc(S(=O)(=O)c2c(C(=O)NCCN3CCOCC3)[nH]c3ccc(Cl)cc23)c1`, the EC50 is above 2 µM in data set [1] and 0.0088 µM in data set [2]. The IC50 in data set [3] was above 40 µM; in data set [4], 6.68 µM; in data set [5], 0.225 µM; in data set [6], 0.099 µM. The “Selectivity Index” value in data set [7] amounted to 5682. Also, the CC50 in data set [8] stood at 50 µM.

With `O=C1Nc2ccc(Cl)cc2[C@@](C#CC2CC2)(C(F)(F)F)O1` [EFAVIRENZ], the EC50 in data set [1] was above 10 µM; in data set [2], 0.0015 µM. For the same compound, the “Selectivity Index” value in data set [7] was above 6667. The compound also displayed a CC50 in data set [8] above 10000 µM.

For `Cc1cc(C)cc(S(=O)(=O)c2c(C(=O)NCN3CCOCC3)[nH]c3ccc(Br)cc23)c1`, the EC50 in data set [1] is above 10 µM; in data set [2], 0.0034 µM. For the same compound, the half-maximal inhibitory concentration (IC50) came to 4.3 µM in data set [3], 0.863 µM in data set [4], 0.1 µM in data set [5] and 0.168 µM in data set [6]. For the same compound, in data set [7], the “Selectivity Index” value is 10294. In data set [8], this compound displayed a CC50 of 35 µM.

`Cc1ccnc2c1NC(=O)c1cccnc1N2C1CC1` [NEVIRAPINE]: the half-maximal effective concentration (EC50) was above 10 µM in data set [1] and 0.0192 µM in data set [2]. Besides, the “Selectivity Index” value in data set [7] is on record as above 520. Moreover, the half-maximal cytotoxic concentration (CC50) in data set [8] is above 10000 µM.

Turning to `Cc1cc(C)cc(S(=O)(=O)c2c(C(=O)NCCc3ccccc3)[nH]c3ccc(Br)cc23)c1`, the EC50 is above 2 µM in data set [1] and 0.014 µM in data set [2]. Besides, the IC50 in data set [3] is above 40 µM; in data set [4], 1.68 µM; in data set [5], 0.023 µM; in data set [6] it was 0.128 µM. Also, the “Selectivity Index” value in data set [7] is listed as 29214. In addition, the CC50 in data set [8] was found to be 409 µM.

As for `Cc1cc(C)cc(S(=O)(=O)c2c(C(=O)NCc3ccccc3)[nH]c3ccc(Cl)c(F)c23)c1`, the EC50 in data set [1] is above 2 µM; in data set [2] it was 0.0058 µM. For the same compound, the IC50 is above 40 µM in data set [3], 0.144 µM in data set [4], 0.04 µM in data set [5] and 0.04 µM in data set [6]. Further, in data set [7], the “Selectivity Index” value was 2586. In data set [8], this compound returned a CC50 of 15 µM.

With `Cc1cc(C)cc(S(=O)(=O)c2c(C(=O)NCCOc3ccccc3)[nH]c3ccc(Br)cc23)c1`, the EC50 in data set [1] is above 25 µM; in data set [2] it was 0.029 µM. Besides, the IC50 was above 40 µM in data set [3], above 40 µM in data set [4], above 40 µM in data set [5] and 4.72 µM in data set [6]. Further, the “Selectivity Index” value in data set [7] is reported as above 17241. Besides, the CC50 in data set [8] was above 500 µM.

As for `Cc1cc(C)cc(S(=O)(=O)c2c(C(=O)NCN3CCCCC3)[nH]c3ccc(Cl)c(F)c23)c1`, the EC50 is above 10 µM in data set [1] and 0.0039 µM in data set [2]. For the same compound, the “Selectivity Index” value in data set [7] stood at 8205. The half-maximal cytotoxic concentration (CC50) in data set [8] worked out at 32 µM.

In the case of `Cc1cc(C)cc(S(=O)(=O)c2c(C(=O)NCN3CCCC3)[nH]c3ccc(Br)cc23)c1`, the EC50 in data set [1] was above 2 µM; in data set [2] it was 0.0013 µM. Further, the IC50 came to 0.418 µM in data set [3], 0.067 µM in data set [4], 0.014 µM in data set [5] and 0.008 µM in data set [6]. In addition, in data set [7], the “Selectivity Index” value is given as 7385. For the same compound, the CC50 in data set [8] was 9.6 µM.

Consider `Cc1cc(C)cc(S(=O)(=O)c2c(C(=O)NCN3CCCC3)[nH]c3ccc([N+](=O)[O-])cc23)c1`, for which the EC50 in data set [1] amounted to 7.8 µM; in data set [2], 0.0025 µM. Also, the IC50 in data set [3] worked out at 1.02 µM; in data set [4], 0.287 µM; in data set [5], 0.054 µM; in data set [6], 0.034 µM. Further, the “Selectivity Index” value in data set [7] came to 4800. In data set [8], this compound displayed a CC50 of 12 µM.

For the compound `Cc1cc(C)cc(S(=O)(=O)c2c(C(=O)NCCc3ccccc3)[nH]c3ccc([N+](=O)[O-])cc23)c1`, the EC50 is above 50 µM in data set [1] and 0.0068 µM in data set [2]. Further, the IC50 was above 40 µM in data set [3], above 40 µM in data set [4], 0.04 µM in data set [5] and 0.06 µM in data set [6]. In data set [7], the “Selectivity Index” value was above 72529. Besides, the CC50 in data set [8] is above 500 µM.

On to `Cc1cc(C)cc(S(=O)(=O)c2c(C(=O)NCCN3CCCC3)[nH]c3ccc([N+](=O)[O-])cc23)c1`, for which the EC50 in data set [1] is above 10 µM; in data set [2] it was 0.016 µM. Also, the IC50 was above 40 µM in data set [3], 1.35 µM in data set [4], 0.594 µM in data set [5] and 0.28 µM in data set [6]. In data set [7], the “Selectivity Index” value is on record as 1313. Further, half-maximal cytotoxicity in data set [8] (CC50) was put at 21 µM.

`Cc1cc(C)cc(S(=O)(=O)c2c(C(=O)NCCn3cccc3)[nH]c3ccc(Cl)c(F)c23)c1`: the EC50 in data set [1] was above 10 µM; in data set [2] it was 0.0055 µM. In addition, the IC50 amounted to 3.7 µM in data set [3], 0.17 µM in data set [4], 0.03 µM in data set [5] and 0.018 µM in data set [6]. The “Selectivity Index” value in data set [7] is 1782. Also, in data set [8], the CC50 was determined as 9.8 µM.

For `Cc1cc(C)cc(S(=O)(=O)c2c(C(=O)NCN3CCCCC3)[nH]c3ccc(Br)cc23)c1`, the EC50 is above 2 µM in data set [1] and 0.0037 µM in data set [2]. Further, the IC50 in data set [3] is 0.497 µM; in data set [4], 0.125 µM; in data set [5] it was 0.019 µM; in data set [6] it was 0.03 µM. Moreover, the “Selectivity Index” value in data set [7] came out at 2703. The compound also registered a 50% cytotoxic concentration (CC50) in data set [8] of 10 µM.

Consider `Cc1cc(C)cc(S(=O)(=O)c2c(C(=O)NCCN3CCOCC3)[nH]c3ccc(Cl)c(F)c23)c1`, for which the half-maximal effective concentration (EC50) in data set [1] was above 10 µM; in data set [2] it was 0.013 µM. Also, the IC50 is above 40 µM in data set [3], 6.37 µM in data set [4], 0.747 µM in data set [5] and 0.711 µM in data set [6]. In data set [7], the “Selectivity Index” value turned out to be 846. In addition, the CC50 in data set [8] was 11 µM.

As to `Cc1cc(C)cc(S(=O)(=O)c2c(C(=O)NCCN3CCOCC3)[nH]c3ccc([N+](=O)[O-])cc23)c1`, the EC50 worked out at 4.9 µM in data set [1] and 0.008 µM in data set [2]. The IC50 in data set [3] was above 40 µM; in data set [4], above 40 µM; in data set [5], 0.421 µM; in data set [6], 0.055 µM. Also, the “Selectivity Index” value in data set [7] was found to be 5250. This compound came in with a CC50 in data set [8] of 42 µM.

With `Cc1cc(C)cc(S(=O)(=O)c2c(C(=O)NCCc3ccccc3)[nH]c3ccc(Cl)c(F)c23)c1`, the EC50 is above 10 µM in data set [1] and 0.014 µM in data set [2]. The “Selectivity Index” value in data set [7] worked out at 1214. This compound also showed a CC50 in data set [8] of 17 µM.

`Cc1cc(C)cc(S(=O)(=O)c2c(C(=O)NCN3CCCC3)[nH]c3ccc(Cl)c(F)c23)c1`: the EC50 in data set [1] was above 2 µM; in data set [2], 0.0039 µM. Moreover, in data set [7], the “Selectivity Index” value worked out at 2385. For the same compound, in data set [8], the CC50 was 9.3 µM.

Take `Cc1cc(C)cc(S(=O)(=O)c2c(C(=O)NCCn3cccc3)[nH]c3ccc(Br)cc23)c1`: the EC50 in data set [1] is above 10 µM; in data set [2] it was 0.0064 µM. For the same compound, the “Selectivity Index” value in data set [7] amounted to 22813. Further, the CC50 in data set [8] turned out to be 146 µM.
